Source: ChEMBL document CHEMBL1128687, “5-Methyl-6-phenyl-1,3,5,6-tetrahydro-3,6-methano-1,5-benzodiazocine-2,4-dione (BA 41899): representative of a novel class of purely calcium-sensitizing agents” (J Med Chem, 1995)
Calls of active or inactive are those of the source. The calls are words filed in the database; no cut-off is given here.

Columns and labels:
Sus scrofa [1] = species: Sus scrofa; assay: Increase in isometric force of porcine myocardial skinned fibers at 30 uM; format: functional
Sus scrofa [2] = species: Sus scrofa; assay: Effect on porcine myocardial skinned fibers at 1-100 uM (ineffective); format: functional
Cavia porcellus [3] = species: Cavia porcellus; assay: Positive inotropic effect, increased isometric tension on guinea pig heart; format: functional
Procedure, shortened: (§1)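 Left atria from urethane-anaesthetized guinea pigs in Krebs–Henseleit medium at 32 °C, electrically stimulated isometrically at 2.5 s⁻¹ (also 0.25 s⁻¹); compound applied at 1–100 μM after equilibration, exposure up to 60 min; twitch force recorded, EC50 as concentration giving half-maximal effect.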

Sus scrofa [4] = species: Sus scrofa; assay: Increased [Ca2+] activated force in porcine myocardial skinned fibers; format: functional; conditions: Myocardium
Sus scrofa [5] = species: Sus scrofa; assay: Maximal activation of porcine myocardial skinned fibers at 40 uM free [Ca2+] without compound; format: functional
Sus scrofa [6] = species: Sus scrofa; assay: Maximal activation of porcine myocardial skinned fibers at 40 uM [Ca2+] with 100 uM compound; format: functional
Sus scrofa [7] = species: Sus scrofa; assay: Increase in [Ca2+] activated force in porcine myocardial skinned fibers; format: functional, Myocardium
Sus scrofa [8] = species: Sus scrofa; assay: Reduced [Ca2+] activated force development on porcine skinned myocardial fibers at 100 uM; format: functional; parameters: scale not given: the % may be the effect or the level left
[9] = target: T1, Alpha-2A adrenergic receptor (Homo sapiens) (UniProt P08913); assay: Effect against Alpha-2 adrenergic receptor using clonidine as ligand; No effect; conditions: Cavia porcellus
T1 sequence (whole entry): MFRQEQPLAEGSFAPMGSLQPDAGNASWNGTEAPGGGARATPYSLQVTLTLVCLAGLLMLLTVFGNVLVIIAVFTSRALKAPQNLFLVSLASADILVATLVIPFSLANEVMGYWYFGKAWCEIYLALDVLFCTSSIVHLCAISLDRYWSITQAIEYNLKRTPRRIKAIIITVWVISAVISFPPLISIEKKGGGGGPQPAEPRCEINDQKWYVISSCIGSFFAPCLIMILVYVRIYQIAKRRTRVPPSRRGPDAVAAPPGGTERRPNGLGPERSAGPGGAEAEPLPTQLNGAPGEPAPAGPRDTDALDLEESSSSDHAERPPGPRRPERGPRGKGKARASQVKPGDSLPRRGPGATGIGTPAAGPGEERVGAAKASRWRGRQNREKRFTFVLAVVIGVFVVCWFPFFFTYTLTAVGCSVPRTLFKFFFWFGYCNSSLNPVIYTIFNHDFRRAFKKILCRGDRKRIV

[10] = target: T2, Alpha-1A adrenergic receptor (Homo sapiens) (UniProt P35348); assay: Effect against Alpha-1 adrenergic receptor using prazosin as ligand; No effect; conditions: Cavia porcellus
T2 sequence (whole entry): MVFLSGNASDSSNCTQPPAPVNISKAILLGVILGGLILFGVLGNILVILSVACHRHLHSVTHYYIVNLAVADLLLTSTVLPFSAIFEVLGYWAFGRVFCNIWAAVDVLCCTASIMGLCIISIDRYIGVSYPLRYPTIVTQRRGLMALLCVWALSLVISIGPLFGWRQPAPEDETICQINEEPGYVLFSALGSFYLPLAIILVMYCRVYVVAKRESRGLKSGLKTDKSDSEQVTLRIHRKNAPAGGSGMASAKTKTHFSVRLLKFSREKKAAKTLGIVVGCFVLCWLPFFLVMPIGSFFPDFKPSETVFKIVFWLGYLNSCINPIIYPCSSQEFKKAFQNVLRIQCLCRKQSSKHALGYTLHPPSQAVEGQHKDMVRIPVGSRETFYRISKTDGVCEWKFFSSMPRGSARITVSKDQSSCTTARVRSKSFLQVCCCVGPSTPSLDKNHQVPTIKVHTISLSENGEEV

[11] = target: Beta-1 adrenergic receptor (Cavia porcellus) (UniProt B0FL73); assay: Effect against Beta-1 adrenergic receptor using dehydroalprenolol as ligand; No effect
Cavia porcellus [12] = species: Cavia porcellus; assay: Inotropic effect at 100 uM; Loses most of its inotropic activity due to resting tension; format: functional; procedure, shortened: as §1
[13] = target: Histamine H1 receptor (Cavia porcellus) (UniProt P31389); assay: Effect against histamine H1 receptor; No effect
Sus scrofa [14] = species: Sus scrofa; assay: Increased contractile response in skinned myocardial fibers in presence of 0.1-10 uM free [Ca2+]; format: functional; conditions: Myocardium
[15] = target: Phosphodiesterase 4 (Homo sapiens) (UniProt P27815+Q08499+Q07343+Q08493); assay: Inhibition of Phosphodiesterase 4; format: protein assay; conditions: Cavia porcellus
Cavia porcellus [16] = species: Cavia porcellus; assay: Activating effect on Sarcolemmal Ca+2 ATPase was determined
Cavia porcellus [17] = species: Cavia porcellus; assay: Activating effect on Sarcolemmal Ca+2 channel uptake was determined; format: functional
Cavia porcellus [18] = species: Cavia porcellus; assay: Inhibition of desmethoxyverapamil binding to Sarcolemmal Ca+2 channel (No effect)
[19] = target: GABA-A receptor; anion channel (Homo sapiens) (UniProt P14867+P47870+P18507+P28472+P48169+Q99928+Q9UN88+P34903+O00591+O14764+Q8N1C3+P18505+P78334+P47869+P31644+Q16445); assay: Binding affinity against GABA-A benzodiazepine receptor using flunitrazepam; format: protein-complex assay; conditions: Cavia porcellus
Sus scrofa [20] = species: Sus scrofa; assay: Increased [Ca2+] activated force in porcine myocardial skinned fibers (Not effective); format: functional, Myocardium
Sus scrofa [21] = species: Sus scrofa; assay: Increase in [Ca2+] activated force in porcine myocardial skinned fibers (ineffective); format: functional; conditions: Myocardium
Cavia porcellus [22] = species: Cavia porcellus; assay: Reduced spontaneous beating frequency at 1-100 uM in guinea pig heart; format: functional
Procedure, shortened: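 Right atria from urethane-anaesthetized guinea pigs, mounted isometrically in Krebs–Henseleit medium at 32 °C; spontaneous sinus-node beating rate recorded over 1–100 μM compound; EC50 taken as concentration giving half-maximal effect.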

Sus scrofa [23] = species: Sus scrofa; assay: Increased [Ca2+] activated force in porcine myocardial skinned fibers by racemic mixture; format: functional; conditions: Myocardium
Sus scrofa [24] = species: Sus scrofa; assay: Increase in isometric force in myocardial skinned fibres at 100 uM with free [Ca2+]; format: functional, Myocardium
Sus scrofa [25] = species: Sus scrofa; assay: Increase in isometric force of myocardial skinned fibres at 30 uM with free [Ca2+]; format: functional

Sequence of Beta-1 adrenergic receptor (Cavia porcellus) (B0FL73 1-467): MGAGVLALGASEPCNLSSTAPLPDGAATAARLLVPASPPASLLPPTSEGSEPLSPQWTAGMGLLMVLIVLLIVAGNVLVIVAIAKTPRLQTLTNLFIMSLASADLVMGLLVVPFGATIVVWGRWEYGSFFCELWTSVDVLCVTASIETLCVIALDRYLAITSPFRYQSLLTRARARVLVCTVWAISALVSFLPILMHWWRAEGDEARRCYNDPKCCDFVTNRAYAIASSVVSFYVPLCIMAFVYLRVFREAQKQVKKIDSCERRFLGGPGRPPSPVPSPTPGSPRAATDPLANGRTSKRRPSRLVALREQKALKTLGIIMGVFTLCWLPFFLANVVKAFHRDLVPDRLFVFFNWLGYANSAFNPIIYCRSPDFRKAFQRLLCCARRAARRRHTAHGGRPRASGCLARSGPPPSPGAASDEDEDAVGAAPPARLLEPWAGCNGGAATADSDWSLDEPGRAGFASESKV
Sequence of Histamine H1 receptor (Cavia porcellus) (P31389 whole entry): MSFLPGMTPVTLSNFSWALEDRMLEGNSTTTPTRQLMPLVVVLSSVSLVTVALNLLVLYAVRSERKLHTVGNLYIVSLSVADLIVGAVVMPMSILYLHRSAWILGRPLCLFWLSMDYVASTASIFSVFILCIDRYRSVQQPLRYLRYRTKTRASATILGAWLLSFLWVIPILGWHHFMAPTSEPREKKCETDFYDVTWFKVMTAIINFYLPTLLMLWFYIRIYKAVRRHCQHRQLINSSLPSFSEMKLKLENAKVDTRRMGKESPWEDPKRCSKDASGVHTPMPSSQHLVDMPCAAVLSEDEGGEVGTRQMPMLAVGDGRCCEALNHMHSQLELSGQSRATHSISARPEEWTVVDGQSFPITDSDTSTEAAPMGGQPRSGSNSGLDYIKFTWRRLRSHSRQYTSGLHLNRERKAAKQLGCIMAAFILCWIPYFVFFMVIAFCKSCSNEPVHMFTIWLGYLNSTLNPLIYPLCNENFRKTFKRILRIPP

`COc1ccc(C(=O)N2CCCc3cc(C4=NNC(=O)SC4C)ccc32)cc1OC` (centres undefined) was tested, and the Effect (Sus scrofa [1]) was 400%.
In the case of `CN1C(=O)C2(c3ccccc3)CC1C(=O)Nc1ccccc12` (centres undefined), the Effect (Sus scrofa [2]) is reported as “inactive”.
In the case of `CN1C(=O)C2(c3ccccc3)CC1NC(=O)c1ccccc12` (centres undefined), the Effect (Sus scrofa [2]) is reported as “inactive”.
`CN1C(=O)C2CC1(c1ccccc1)c1ccccc1C(=O)N2` (centres undefined) was tested, and the Effect (Sus scrofa [2]) was “inactive”.
`CN1C(=O)C2CC1(c1ccccc1)c1ccccc1NC2=O` (single isomer, unassigned; (+)) [listing 1 of 2 here] showed an EC50 (Cavia porcellus [3]) of 8 µM, an Effect (Cavia porcellus [3]) of 40% and an EC50 (Sus scrofa [4]) of 10 µM. The EC50 (Sus scrofa [5]) was 3 µM, the EC50 (Sus scrofa [6]) was 0.3 µM and the Effect (Sus scrofa [7]) was 280%. For the same compound, the Effect (Sus scrofa [8]) was 17%.
For `CN1C(=O)C2CC1(c1ccccc1)c1ccccc1NC2=O` (single isomer, unassigned; (+)) [listing 2 of 2 here], the Effect [9] was “inactive”, the Effect [10] was “inactive” and the Effect [11] was “inactive”. The Activity (Cavia porcellus [12]) was “inactive”, the Effect [13] was “inactive” and the Effect (Sus scrofa [14]) was “Active”. The Effect [15] was “inactive”, the Effect (Cavia porcellus [16]) was “inactive” and the Effect (Cavia porcellus [17]) was “inactive”. For the same compound, the Effect (Cavia porcellus [18]) was “inactive” and the Effect [19] was “inactive”.
In the case of `CN1C(=O)C2CC1(c1ccccc1)c1ccccc1NC2=O` (single isomer, unassigned; (-)) [listing 1 of 2 here], the EC50 (Sus scrofa [20]) is reported as “Not Active”.
For `CN1C(=O)C2CC1(c1ccccc1)c1ccccc1NC2=O` (single isomer, unassigned; (-)) [listing 2 of 2 here], the Effect (Sus scrofa [21]) was “inactive”.
Work on `CN1C(=O)C2CC1(c1ccccc1)c1ccccc1NC2=O` (stereo in doubt) yielded an EC50 (Cavia porcellus [3]; Cavia porcellus, Heart) of 15 µM, a Reduction (Cavia porcellus [22]) of 55% and an EC50 (Sus scrofa [23]) of 20 µM. The Effect (Sus scrofa [24]) was 60% and the Effect (Sus scrofa [25]) was 60%.
